Results as given in ChEMBL document CHEMBL1131023, “Identification of a dihydropyridine as a potent alpha1a adrenoceptor-selective antagonist that inhibits phenylephrine-induced contraction of the human prostate” (J Med Chem, 1998).

Columns and labels:
[1] = target: T1, Alpha-1A adrenergic receptor (Homo sapiens, UniProt P35348); test: Binding affinity determined by displacement of [3H]prazosin from alpha-1A adrenergic receptor
T1 sequence (P35348 whole entry): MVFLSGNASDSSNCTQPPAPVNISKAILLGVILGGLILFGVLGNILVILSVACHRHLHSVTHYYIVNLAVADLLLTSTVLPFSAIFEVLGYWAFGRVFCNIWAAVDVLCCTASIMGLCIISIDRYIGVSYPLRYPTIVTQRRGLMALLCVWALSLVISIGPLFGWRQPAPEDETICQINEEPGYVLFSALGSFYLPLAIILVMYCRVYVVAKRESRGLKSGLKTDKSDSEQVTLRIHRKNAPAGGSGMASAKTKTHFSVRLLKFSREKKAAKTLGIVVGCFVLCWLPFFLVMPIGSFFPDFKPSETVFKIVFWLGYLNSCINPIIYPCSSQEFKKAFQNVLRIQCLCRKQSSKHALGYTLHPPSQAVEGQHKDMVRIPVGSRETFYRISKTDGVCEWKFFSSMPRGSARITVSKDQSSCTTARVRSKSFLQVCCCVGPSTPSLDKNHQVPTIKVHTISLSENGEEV

[2] = target: Voltage-gated L-type calcium channel (Rattus norvegicus, UniProt P22002+Q02485+P27732); test: Binding affinity at the L-type [Ca2+] channel from rat brain homogenate by [3H]nitrendipine displacement.; type: tissue-based
[3] = target: T2, Alpha-2A adrenergic receptor (Homo sapiens, UniProt P08913); test: Binding affinity determined by displacement of [3H]rauwolscine from alpha-2A adrenergic receptor
T2 sequence (P08913 whole entry): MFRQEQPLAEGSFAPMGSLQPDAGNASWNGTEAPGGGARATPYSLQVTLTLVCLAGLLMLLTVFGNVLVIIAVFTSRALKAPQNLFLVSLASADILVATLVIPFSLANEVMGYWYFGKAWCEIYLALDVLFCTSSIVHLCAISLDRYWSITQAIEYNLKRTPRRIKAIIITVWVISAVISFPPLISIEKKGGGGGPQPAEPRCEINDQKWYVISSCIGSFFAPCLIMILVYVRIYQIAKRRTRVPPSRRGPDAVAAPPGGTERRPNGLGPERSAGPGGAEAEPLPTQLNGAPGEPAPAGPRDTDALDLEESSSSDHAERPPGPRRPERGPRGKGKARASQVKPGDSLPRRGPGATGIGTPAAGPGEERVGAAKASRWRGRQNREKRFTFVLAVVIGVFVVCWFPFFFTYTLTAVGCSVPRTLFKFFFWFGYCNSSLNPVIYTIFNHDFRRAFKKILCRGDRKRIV
Procedure, shortened: (§1)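 Radioligand displacement binding at the cloned receptor, incubated for 30 min.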

[4] = target: T3, Alpha-1D adrenergic receptor (Homo sapiens, UniProt P25100); test: Binding affinity determined by displacement of [3H]prazosin from alpha-1D adrenergic receptor; procedure, shortened: as §1
T3 sequence (P25100 whole entry): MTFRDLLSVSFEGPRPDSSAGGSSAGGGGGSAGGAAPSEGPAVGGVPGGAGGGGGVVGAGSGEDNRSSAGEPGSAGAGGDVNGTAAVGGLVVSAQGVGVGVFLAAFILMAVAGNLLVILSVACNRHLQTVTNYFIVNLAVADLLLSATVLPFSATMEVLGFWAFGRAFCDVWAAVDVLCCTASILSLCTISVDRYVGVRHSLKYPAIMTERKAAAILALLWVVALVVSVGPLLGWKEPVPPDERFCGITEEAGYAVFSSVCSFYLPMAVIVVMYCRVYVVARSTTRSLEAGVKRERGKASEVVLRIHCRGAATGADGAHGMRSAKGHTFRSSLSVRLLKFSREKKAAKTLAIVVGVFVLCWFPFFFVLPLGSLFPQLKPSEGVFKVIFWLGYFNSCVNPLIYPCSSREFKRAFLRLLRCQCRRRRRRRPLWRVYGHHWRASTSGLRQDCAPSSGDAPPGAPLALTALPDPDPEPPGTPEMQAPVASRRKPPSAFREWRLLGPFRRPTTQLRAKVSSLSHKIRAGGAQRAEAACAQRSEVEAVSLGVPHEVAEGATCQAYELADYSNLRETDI

[5] = target: T4, Alpha-1B adrenergic receptor (Homo sapiens, UniProt P35368); test: Binding affinity determined by displacement of [3H]prazosin from alpha-1B adrenergic receptor
T4 sequence (P35368 whole entry): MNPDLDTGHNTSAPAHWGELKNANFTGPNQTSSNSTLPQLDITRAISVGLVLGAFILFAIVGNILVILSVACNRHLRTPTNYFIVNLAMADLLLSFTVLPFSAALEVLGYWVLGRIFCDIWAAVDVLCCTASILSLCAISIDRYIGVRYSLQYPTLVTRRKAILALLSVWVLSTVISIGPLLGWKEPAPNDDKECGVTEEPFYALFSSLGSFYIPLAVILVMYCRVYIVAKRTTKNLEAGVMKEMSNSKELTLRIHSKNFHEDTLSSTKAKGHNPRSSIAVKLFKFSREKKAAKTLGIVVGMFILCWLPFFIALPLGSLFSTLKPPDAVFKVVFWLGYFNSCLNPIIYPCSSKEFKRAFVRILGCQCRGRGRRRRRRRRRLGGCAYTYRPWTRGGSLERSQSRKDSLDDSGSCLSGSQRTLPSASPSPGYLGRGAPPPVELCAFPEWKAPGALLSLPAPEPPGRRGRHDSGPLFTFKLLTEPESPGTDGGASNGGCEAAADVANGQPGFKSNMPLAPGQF

[6] = target: T5, Alpha-2C adrenergic receptor (Homo sapiens, UniProt P18825); test: Binding affinity assayed by displacement of [3H]rauwolscine from human alpha-2C adrenergic receptor; procedure, shortened: as §1
T5 sequence (P18825 whole entry): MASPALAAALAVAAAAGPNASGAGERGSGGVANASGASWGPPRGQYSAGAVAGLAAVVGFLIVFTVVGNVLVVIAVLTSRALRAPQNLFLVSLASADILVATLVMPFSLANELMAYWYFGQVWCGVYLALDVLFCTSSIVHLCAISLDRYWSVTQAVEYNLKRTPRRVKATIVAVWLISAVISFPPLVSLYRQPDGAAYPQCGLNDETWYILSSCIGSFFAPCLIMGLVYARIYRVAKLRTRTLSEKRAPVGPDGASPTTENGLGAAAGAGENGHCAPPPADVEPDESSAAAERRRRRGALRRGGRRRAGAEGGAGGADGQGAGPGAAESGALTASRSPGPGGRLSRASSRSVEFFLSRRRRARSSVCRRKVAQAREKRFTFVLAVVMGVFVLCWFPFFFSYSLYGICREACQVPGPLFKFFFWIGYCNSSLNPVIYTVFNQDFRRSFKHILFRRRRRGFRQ

[7] = target: T6, Alpha-2B adrenergic receptor (Homo sapiens, UniProt P18089); test: Binding affinity determined by displacement of [3H]rauwolscine from alpha-2B adrenergic receptor
T6 sequence (P18089 whole entry): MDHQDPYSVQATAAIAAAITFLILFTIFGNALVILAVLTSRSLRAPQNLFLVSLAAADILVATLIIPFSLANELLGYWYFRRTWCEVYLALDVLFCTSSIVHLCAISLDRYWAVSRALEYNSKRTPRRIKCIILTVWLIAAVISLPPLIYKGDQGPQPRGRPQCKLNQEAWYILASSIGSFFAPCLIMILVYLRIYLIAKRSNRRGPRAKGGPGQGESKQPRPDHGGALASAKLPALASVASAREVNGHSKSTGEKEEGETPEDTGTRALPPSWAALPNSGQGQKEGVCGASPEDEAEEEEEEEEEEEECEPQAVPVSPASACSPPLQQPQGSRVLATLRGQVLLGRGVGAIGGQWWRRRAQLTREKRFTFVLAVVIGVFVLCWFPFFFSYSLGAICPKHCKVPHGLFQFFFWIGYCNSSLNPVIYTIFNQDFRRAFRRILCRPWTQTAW

Row | SMILES | Ki [1] [nM] | Log Ki [2] | Ki [3] [nM] | Ki [4] [nM] | Ki [5] [nM] | Ki [6] [nM] | Ki [7] [nM]
1 | CC1=C(C(N)=O)C(c2ccc3c(c2)OCO3)C(C(=O)NCCCN2CCC(c3ccccc3)(c3ccccc3)CC2)=C(C)N1 (configuration not stated) | 8.71 | < -6 | 501 | 1150 | 1170 | 724 | 204
2 | CC(=O)C1=C(C)NC(C)=C(C(=O)NCCCN2CCC(c3ccccc3)(c3ccccc3)CC2)C1c1ccc2c(c1)OCO2 (configuration not stated) | 8.91 | < -6 | 955 | 457 | 380 | 407 | 380
3 | CO/C(O)=C1\C(C)=NC(C)=C(C(=O)NCCCN2CCC(c3ccccc3)(c3ccccc3)CC2)C1c1ccc2c(c1)OCO2 (configuration not stated) | 1.12 | < -6 | 1120 | 302 | 224 | 575 | 871

Further lines, results first:

Row | Ki [1] [nM] | Log Ki [2] | Ki [3] [nM] | Ki [4] [nM] | Ki [5] [nM] | Ki [6] [nM] | Ki [7] [nM] | SMILES
4 | 14.8 | < -6 | 646 | 331 | 135 | 282 | 372 | CO/C(O)=C1\C(C)=NC(C)=C(C(=O)NCCCCN2CCC(c3ccccc3)(c3ccccc3)CC2)C1c1ccc([N+](=O)[O-])cc1 (configuration not stated)
5 | 1.38 | < -6 | 1290 | 316 | 269 | 417 | 912 | CO/C(O)=C1\C(C)=NC(C)=C(C(=O)NCCCN2CCC(c3ccccc3)(c3ccccc3)CC2)C1c1ccc(C)cc1 (configuration not stated)
6 | 0.229 | < -6 | 275 | 66.1 | 13.5 | 81.3 | 219 | CO/C(O)=C1\C(C)=NC(C)=C(C(=O)NCCCN2CCC(c3ccccc3)CC2)C1c1ccc([N+](=O)[O-])cc1 (configuration not stated)
